Laboratory results: ChEMBL document CHEMBL1151723, “Antiplasmodial alkaloids from Desmos rostrata” (J Nat Prod, 2008)

Key:
KB = assay: Cytotoxicity against human KB cells after 72 hrs by neutral red staining; assay type: functional, cell-based
Outline: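 Human nasopharynx carcinoma KB cells (3 × 10^3 cells/mL) in D-MEM with 10% FCS, 2 mM L-glutamine, penicillin G, streptomycin, gentamicin. Compound stocks in DMSO/H2O (1:9). Exposure 72 h at 37 °C, air/CO2 95:5; growth read colorimetrically by neutral red uptake of living cells, relative to untreated cells.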

Plasmodium falciparum = assay: Antiplasmodial activity against Plasmodium falciparum FcB1 as [3H]hypoxanthine uptake after 24 hrs; assay type: functional, organism-based
Outline: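 Chloroquine-resistant FcB1/Colombia P. falciparum, asynchronous cultures at 1% parasitemia, 1.5% final hematocrit. Compounds taken from 10 µg/mL DMSO solution, diluted in culture medium; 24 h at 37 °C in candle jar, then 0.5 µCi [3H]hypoxanthine per well, further 24 h. Freeze-thaw, harvest onto glass fibre filters, scintillation count; inhibition vs same-plate untreated control; IC50 by Desjardins method.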

| SMILES | IC50 (KB) [µM] | IC50 (Plasmodium falciparum) [µM] |
| --- | --- | --- |
| CC(=O)O[C@@]12CO[C@@H]1C[C@H](O)[C@@]1(C)C(=O)[C@H](O)C3=C(C)[C@@H](OC(=O)[C@H](O)[C@@H](NC(=O)OC(C)(C)C)c4ccccc4)C[C@@](O)([C@@H](OC(=O)c4ccccc4)[C@H]21)C3(C)C [DOCETAXEL] | 0.0002 |  |
| COc1cc2c(cc1O)CC[N+]1([O-])Cc3cc(OC)c(OC)cc3C[C@@H]21 (stereo partly drawn) | > 28 | 4.2 |
| COc1cc2c(cc1OC)-c1c(OC)c(O)cc3c1[C@H](C2)N(C)CC3 [PREDICENTRINE] | > 29 | 27.8 |
| COc1cc2c(cc1O)CC[n+]1cc3cc(OC)c(OC)cc3cc1-2 [DEHYDRODISCRETINE] | > 29 | 0.9 |
| COc1ccc2c(c1OC)C[C@H]1NCCc3c(OC)c4c(c-2c31)OCO4 [DESMOROSTRATINE] | 2.4 | 3.6 |
| COc1cc2c(cc1O)CCN1Cc3cc(OC)c(OC)cc3C[C@@H]21 [DISCRETINE] | > 29 | 1.6 |
| COc1c(O)cc2c3c(cc4ccccc4c13)NC2=O [ARISTOLACTAM AII] | > 37 | > 37 |
